Experimental data published in paper PMC11634041 (Nature, 2024).

How the values were obtained:
[1] = biological target: spHCN (R332C background, Alexa-488 labelled, called WT) (Strongylocentrotus purpuratus, UniProt O76977, R332C/M375L); test: two-electrode voltage clamp, oocytes; format: cell-based; conditions: 100 μM ZD7288; pore blocker control; Alexa-488-labelled channel
human HCN1 (full length) = biological target: T1, human HCN1 (full length) (Homo sapiens, UniProt O60741); test: two-electrode voltage clamp, oocytes; format: cell-based; conditions: 30 μM propofol, 20 min incubation; pH 7.4; allosteric inhibitor
T1 sequence (O60741 1-890): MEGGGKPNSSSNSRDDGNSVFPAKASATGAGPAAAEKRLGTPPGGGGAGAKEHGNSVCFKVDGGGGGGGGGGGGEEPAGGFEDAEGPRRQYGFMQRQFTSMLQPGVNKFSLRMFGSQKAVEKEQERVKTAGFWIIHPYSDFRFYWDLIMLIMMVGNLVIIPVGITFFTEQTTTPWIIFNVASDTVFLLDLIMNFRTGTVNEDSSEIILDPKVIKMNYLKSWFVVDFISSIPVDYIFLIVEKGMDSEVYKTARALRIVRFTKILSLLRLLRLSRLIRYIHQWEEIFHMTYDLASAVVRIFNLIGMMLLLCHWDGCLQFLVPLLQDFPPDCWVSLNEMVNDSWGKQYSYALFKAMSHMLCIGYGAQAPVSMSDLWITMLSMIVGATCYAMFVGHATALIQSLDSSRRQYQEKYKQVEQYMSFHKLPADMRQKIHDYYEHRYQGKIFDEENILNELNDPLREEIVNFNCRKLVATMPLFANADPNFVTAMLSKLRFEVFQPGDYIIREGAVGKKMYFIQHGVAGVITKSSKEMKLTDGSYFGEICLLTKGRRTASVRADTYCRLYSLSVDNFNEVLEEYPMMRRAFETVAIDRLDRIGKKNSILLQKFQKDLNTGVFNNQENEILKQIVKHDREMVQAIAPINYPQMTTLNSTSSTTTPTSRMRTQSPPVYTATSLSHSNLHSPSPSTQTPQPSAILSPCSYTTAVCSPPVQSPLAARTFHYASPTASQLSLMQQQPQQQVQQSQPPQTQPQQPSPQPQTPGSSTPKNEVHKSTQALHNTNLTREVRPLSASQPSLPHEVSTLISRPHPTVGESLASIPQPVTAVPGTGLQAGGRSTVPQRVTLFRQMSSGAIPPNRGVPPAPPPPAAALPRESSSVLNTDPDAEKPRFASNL
Procedure, shortened: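 Full-length human HCN1 RNA (wild type or mutant), made by in vitro transcription, injected into defolliculated Xenopus laevis oocytes. Oocytes stored at 16°C in 1:2 diluted L-15 medium with 2.5% penicillin-streptomycin and 5 mM HEPES pH 7.5. Two-electrode clamp used 3 M KCl-filled electrodes (0.1–0.5 MΩ current, 1–5 MΩ voltage).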

cryo-EM structure = biological target: the molecule itself; test: cryo-EM structure

## CCN(c1ccccc1)c1cc(NC)[n+](C)c(C)n1 [ZD7288]
[1]
  two-electrode voltage clamp, oocytes: currents from spHCN M375L channels are blocked by the HCN-channel blocker ZD7288

## CC(C)c1cccc(C(C)C)c1O [propofol, 2,6-di-iso-propylphenol]
Human HCN1 (full length)
  ΔV1/2 (mV) / I / Iapo (%): −30.9 ± 6.4 mV

B1: human HCN1EM M305L in lipid nanodiscs (natural protein, UniProt O60741 1-890, looked up)
chain: MEGGGKPNSSSNSRDDGNSVFPAKASATGAGPAAAEKRLGTPPGGGGAGAKEHGNSVCFKVDGGGGGGGGGGGGEEPAGGFEDAEGPRRQYGFMQRQFTSMLQPGVNKFSLRMFGSQKAVEKEQERVKTAGFWIIHPYSDFRFYWDLIMLIMMVGNLVIIPVGITFFTEQTTTPWIIFNVASDTVFLLDLIMNFRTGTVNEDSSEIILDPKVIKMNYLKSWFVVDFISSIPVDYIFLIVEKGMDSEVYKTARALRIVRFTKILSLLRLLRLSRLIRYIHQWEEIFHMTYDLASAVVRIFNLIGMLLLLCHWDGCLQFLVPLLQDFPPDCWVSLNEMVNDSWGKQYSYALFKAMSHMLCIGYGAQAPVSMSDLWITMLSMIVGATCYAMFVGHATALIQSLDSSRRQYQEKYKQVEQYMSFHKLPADMRQKIHDYYEHRYQGKIFDEENILNELNDPLREEIVNFNCRKLVATMPLFANADPNFVTAMLSKLRFEVFQPGDYIIREGAVGKKMYFIQHGVAGVITKSSKEMKLTDGSYFGEICLLTKGRRTASVRADTYCRLYSLSVDNFNEVLEEYPMMRRAFETVAIDRLDRIGKKNSILLQKFQKDLNTGVFNNQENEILKQIVKHDREMVQAALPRESSSVLNTDPDAEKPRFASNL
cryo-EM structure
  binding result: binds
